The values that follow come from ChEMBL document CHEMBL1133018, “Deltorphin II analogues with 6-hydroxy-2-aminotetralin-2-carboxylic acid in position 1” (J Med Chem, 2000).

*1 amine or outer side, *2 acyl side, *3 side chain or, on linkers, in order; H or OH if unused. Where a SMILES comes first, the peptide text is derived from it. [ ]: non-standard residue; d: D form. X1 = O=C([C@@]1(N[*:1])CCc2cc(O)ccc2C1)[*:2]; X2 = O=C([C@]1(N[*:1])CCc2cc(O)ccc2C1)[*:2] Some results are limits rather than exact numbers.

The target in test [1] is Mu-type opioid receptor (Cavia porcellus, UniProt P97266). As to the kind of experiment: inhibitory concentration for inhibition of electrically induced smooth muscle contractions of GPI (guinea pig ileum) myenteric-plexus-longitudinal muscle strips. The class given is functional, tissue-based. In a few lines:
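Longitudinal muscle-myenteric plexus strips from ileum of male guinea pigs (400-600 g), electrically stimulated under standard conditions. IC50 taken as 50% inhibition of twitch, mean ± SEM of 4-6 measurements. Where no IC50 was reached, % inhibition is given at 10^-6 or 10^-5 M (n = 4).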

In test [2] the target is T1, Delta-type opioid receptor (Rattus norvegicus, UniProt P33533). Briefly: Binding affinities against Opioid receptor delta 1 of rat brain using [3H]p-Cl-Phe4-DPDPE as radioligand. In a few lines:
(§1)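 Wistar rat brain (minus cerebellum) membranes, 300-500 µg protein, 50 mM Tris-HCl pH 7.4. Displacement of [3H]pClPhe4-DPDPE (0.8 nM, 25 °C, 90 min) or [3H]Ile5,6-deltorphin II (0.5 nM, 35 °C, 45 min). Filtration, scintillation counting. Nonspecific binding defined with 10 µM naloxone. Ki as mean ± SEM of 3-5 runs in duplicate; Hill slopes also fitted.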

The species entered for test [3] is Rattus norvegicus. As to the kind of experiment: Stimulation of [35S]GTP-gamma-S, binding at the concentration of 0.1 uM. The class given is functional. The gist of the method:
(§2)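 Rat frontal cortex crude membranes, 10 µg protein, in 50 mM Tris-HCl with 1 mM EGTA, 3 mM MgCl2, 100 mM NaCl. Incubated with 30 µM GDP and 0.05 nM [35S]GTPγS, 1 h at 30 °C. Nonspecific binding taken with 10 µM unlabeled GTPγS. Filtered and counted. Stimulation expressed as % of specific binding, mean ± SEM of three triplicate experiments.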

The target of test [4] is T1, Delta-type opioid receptor. Briefly: Binding affinities against delta 2 opioid receptor of rat brain using [3H]Ile5,6-deltorphin II as radioligand. The gist of the method:
as §1

In test [5] the target is Mu-type opioid receptor (Rattus norvegicus) (UniProt P33535).
The target of test [6] is Delta-type opioid receptor (Rattus norvegicus) (UniProt P33533).
The target is the same in test [7]. This is another data set of the same source.
The species entered for test [8] is Rattus norvegicus. Briefly: Stimulation of [35S]GTP-gamma-S, binding at the concentration of 1 uM. The class given is functional. In a few lines:
as §2

Test [9] deals with Mu-type opioid receptor (Rattus norvegicus) (UniProt P33535). The source holds these as a separate data set.
Test [10] addresses Delta-type opioid receptor (Rattus norvegicus) (UniProt P33533). The source holds these as a separate data set.

T1 sequence (P33533 whole entry): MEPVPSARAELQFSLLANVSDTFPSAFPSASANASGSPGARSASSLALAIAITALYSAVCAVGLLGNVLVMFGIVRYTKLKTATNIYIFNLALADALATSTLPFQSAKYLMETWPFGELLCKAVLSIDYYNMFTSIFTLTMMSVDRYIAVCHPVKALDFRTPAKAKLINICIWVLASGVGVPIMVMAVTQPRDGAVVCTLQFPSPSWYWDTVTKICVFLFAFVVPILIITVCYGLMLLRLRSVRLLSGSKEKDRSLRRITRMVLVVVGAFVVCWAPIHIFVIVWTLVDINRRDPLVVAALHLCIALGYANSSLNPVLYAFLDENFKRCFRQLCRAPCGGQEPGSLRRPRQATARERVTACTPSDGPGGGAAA
Sequence of Delta-type opioid receptor (Rattus norvegicus) (P33533 whole entry): as above
Sequence of Mu-type opioid receptor (P97266 whole entry): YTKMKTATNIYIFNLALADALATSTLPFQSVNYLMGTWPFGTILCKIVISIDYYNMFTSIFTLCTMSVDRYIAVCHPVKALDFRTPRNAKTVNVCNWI
Sequence of Mu-type opioid receptor (Rattus norvegicus) (P33535 whole entry, looked up): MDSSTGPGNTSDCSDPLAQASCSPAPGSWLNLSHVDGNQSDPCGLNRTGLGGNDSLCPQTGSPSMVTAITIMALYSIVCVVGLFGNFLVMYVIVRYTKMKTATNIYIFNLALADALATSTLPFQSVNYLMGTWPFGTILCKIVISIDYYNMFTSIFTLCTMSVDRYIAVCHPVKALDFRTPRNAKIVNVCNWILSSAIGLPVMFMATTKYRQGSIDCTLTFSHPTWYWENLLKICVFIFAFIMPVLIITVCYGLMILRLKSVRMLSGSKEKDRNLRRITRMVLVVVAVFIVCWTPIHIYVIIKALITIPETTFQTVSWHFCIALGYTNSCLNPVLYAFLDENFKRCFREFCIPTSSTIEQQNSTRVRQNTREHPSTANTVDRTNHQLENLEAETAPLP

In test [1], `CC[C@H](C)[C@H](NC(=O)[C@H](CCC(=O)O)NC(=O)[C@H](Cc1ccccc1)NC(=O)[C@H](C)NC(=O)[C@@]1(N)CCc2cc(O)ccc2C1)C(=O)N[C@H](C(=O)NCC(N)=O)[C@@H](C)CC` (H-[X1]AFEIIG-NH2) displayed an IC50 of 5130 nM. For the same compound, the Ki in [2] is 0.16 nM; in test [4] it was 0.34 nM. The Stimulation in [3] is 155%. Further, the results for the Hill coefficient in test [5], in [6] and in test [7] were -1.01, -0.34 and -0.69, respectively.
Consider `CC[C@H](C)[C@H](NC(=O)[C@H](CCC(=O)O)NC(=O)[C@H](Cc1ccccc1)NC(=O)[C@H](C)NC(=O)[C@]1(N)CCc2cc(O)ccc2C1)C(=O)N[C@H](C(=O)NCC(N)=O)[C@@H](C)CC` (H-[X2]AFEIIG-NH2), for which the concentration for half-maximal inhibition (IC50) in test [1] is more than 10000 nM. In addition, the inhibition constant Ki in test [2] was determined as 0.94 nM; in test [4] it was 1 nM. Besides, the Stimulation in test [8] was found to be 136.9%. For the same compound, the Hill coefficient in test [9] is -1.09; in test [10], -0.42; in test [7], -0.5.
